Results from ChEMBL document CHEMBL4007486, “Prospective Evaluation of Free Energy Calculations for the Prioritization of Cathepsin L Inhibitors” (J Med Chem, 2017).

How the values were obtained:
Procathepsin L [1] = target: T1, Procathepsin L (Homo sapiens, UniProt P07711); experiment: Inhibition of human Cathepsin L by fluorescence assay based Cheng-Prusoff equation analysis
Summary of the method: (§1)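 Fluorescence-based enzymatic assay against human cathepsin L, run as previously described. IC50 was measured, and Ki was then calculated from it with the Cheng-Prusoff equation.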

[2] = Lipophilicity, logD of the compound; format: physicochemical; settings: octanol/water
Procathepsin L [3] = target: T1, Procathepsin L; experiment: Inhibition of human Cathepsin L; summary of the method: as §1

T1 sequence (P07711 whole entry): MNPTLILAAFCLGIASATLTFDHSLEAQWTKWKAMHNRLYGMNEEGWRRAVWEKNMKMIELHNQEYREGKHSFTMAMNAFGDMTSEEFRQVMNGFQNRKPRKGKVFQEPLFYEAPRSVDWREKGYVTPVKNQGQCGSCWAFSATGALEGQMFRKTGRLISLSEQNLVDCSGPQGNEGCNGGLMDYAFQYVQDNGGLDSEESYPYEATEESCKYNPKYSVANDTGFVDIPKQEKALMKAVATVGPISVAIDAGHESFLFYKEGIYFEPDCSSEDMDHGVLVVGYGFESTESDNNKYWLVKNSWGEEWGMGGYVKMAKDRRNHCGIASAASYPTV

| SMILES | Ki (Procathepsin L [1]) | logD [2] | Ki (Procathepsin L [3]) |
| --- | --- | --- | --- |
| N#Cc1ncc(F)c(N(Cc2ccc3c(c2)OCO3)[C@H]2CC[C@@H](C(F)(F)F)CC2)n1 | 3500 nM | – | – |
| N#Cc1ncc(F)c(N(CCC2CCOCC2)Cc2ccc3c(c2)OCO3)n1 | 2790 nM | 3.46 | – |
| N#Cc1ncc(F)c(N(CCOc2ccccc2)Cc2ccc3c(c2)OCO3)n1 | 77 nM | – | – |
| N#Cc1ncc(F)c(N(CCCc2ccc(Cl)cc2)Cc2ccc3c(c2)OCO3)n1 | 27 nM | – | – |
| N#Cc1ncc(F)c(N(Cc2ccc3c(c2)OCO3)c2cccc(OCc3ccccc3)c2)n1 | > 5100 nM | – | – |
| N#Cc1ncc(F)c(N(CCc2cccc(Br)c2)Cc2ccc3c(c2)OCO3)n1 | 358 nM | – | – |
| N#Cc1nc(N2CCOCC2)nc(N(Cc2ccc(Cl)cc2)C2CCCCC2)n1 | – | – | 13 nM |
| N#Cc1ncc(F)c(N(Cc2ccc3c(c2)OCO3)c2ccccc2)n1 | 1800 nM | 3.44 | – |
| N#Cc1ncc(F)c(N(Cc2ccc3c(c2)OCO3)C2CCSCC2)n1 | 515 nM | 3.61 | – |
| N#Cc1cccc(CCN(Cc2ccc3c(c2)OCO3)c2nc(C#N)ncc2F)c1 | 304 nM | 2.12 | – |
| N#Cc1ncc(F)c(N(Cc2ccc3c(c2)OCO3)c2ccc(OCC(F)(F)F)cc2)n1 | > 5100 nM | – | – |
| N#Cc1ncc(F)c(N(CCCc2noc(-c3ccccc3)n2)Cc2ccc3c(c2)OCO3)n1 | 91 nM | – | – |
| CC(C)=CCN(Cc1ccc2c(c1)OCO2)c1nc(C#N)ncc1F | 1010 nM | – | – |
| CSc1cccc(N(Cc2ccc3c(c2)OCO3)c2nc(C#N)ncc2F)c1 | 5100 nM | – | – |
| N#Cc1ncc(F)c(N(CCc2ccncc2)Cc2ccc3c(c2)OCO3)n1 | 505 nM | 3.15 | – |
| CC(C)[C@H]1CC[C@@H](N(Cc2ccc3c(c2)OCO3)c2nc(C#N)ncc2F)CC1 | 3020 nM | 2.74 | – |
| COc1cccc(CCCN(Cc2ccc3c(c2)OCO3)c2nc(C#N)ncc2F)c1 | 30 nM | – | – |
| N#Cc1ncc(F)c(N(Cc2ccc3c(c2)OCO3)c2ccc(F)cc2)n1 | 952 nM | 3.49 | – |
| N#Cc1ncc(F)c(N(Cc2ccccc2)Cc2ccc3c(c2)OCO3)n1 | > 5100 nM | – | – |

| SMILES | Ki (Procathepsin L [1]) | logD [2] | Ki (Procathepsin L [3]) |
| --- | --- | --- | --- |
| N#Cc1ncc(F)c(N(Cc2ccc(Cl)cc2)Cc2ccc3c(c2)OCO3)n1 | > 5100 nM | – | – |
| N#Cc1ncc(F)c(N(CCc2ccccn2)Cc2ccc3c(c2)OCO3)n1 | 3860 nM | 3.39 | – |
| N#Cc1ncc(F)c(N(Cc2ccc3c(c2)OCO3)[C@H]2CC[C@H](C(F)(F)F)CC2)n1 | > 5100 nM | – | – |
| CC1(N(Cc2ccc3c(c2)OCO3)c2nc(C#N)ncc2F)CC1 | > 5100 nM | 3.38 | – |
| N#Cc1ncc(F)c(N(CCc2ccsc2)Cc2ccc3c(c2)OCO3)n1 | 671 nM | – | – |
| N#Cc1ncc(F)c(N(CCC(F)(F)F)Cc2ccc3c(c2)OCO3)n1 | 25 nM | 3.16 | – |
| N#Cc1ncc(F)c(N(CCOc2ccc(Cl)cc2)Cc2ccc3c(c2)OCO3)n1 | 167 nM | – | – |
| Cc1cc(OCCN(Cc2ccc3c(c2)OCO3)c2nc(C#N)ncc2F)cc(C)c1Cl | 1430 nM | 2.32 | – |
| N#Cc1ncc(F)c(N(CCc2ccc(F)cc2)Cc2ccc3c(c2)OCO3)n1 | 279 nM | – | – |
| N#Cc1ncc(F)c(N(Cc2ccc3c(c2)OCO3)CC2CCCC2)n1 | 12 nM | – | – |
| N#Cc1ncc(F)c(N(Cc2ccc3c(c2)OCO3)CC2CC2)n1 | 77 nM | 3.02 | – |
| N#Cc1ncc(F)c(N(Cc2ccc3c(c2)OCO3)c2ccc(OCC3CC3)cc2)n1 | > 5100 nM | – | – |
| N#Cc1ncc(F)c(N(CCOc2ccc3ccccc3c2)Cc2ccc3c(c2)OCO3)n1 | 123 nM | – | – |
| N#Cc1ncc(F)c(N(CCc2ccccc2)Cc2ccc3c(c2)OCO3)n1 | 217 nM | – | – |
| Cc1nsc(N2CCC(N(Cc3ccc4c(c3)OCO4)c3nc(C#N)ncc3F)CC2)n1 | 411 nM | 3.49 | – |
| CNCCc1cccc(N(Cc2ccc3c(c2)OCO3)c2nc(C#N)ncc2F)c1 | > 5100 nM | – | – |
| Cc1nc2n(c(=O)c1CCN(Cc1ccc3c(c1)OCO3)c1nc(C#N)ncc1F)CCCC2 | 1750 nM | 2.96 | – |
| N#Cc1ncc(F)c(N(Cc2ccc3c(c2)OCO3)c2ccc(Oc3cccnc3)cc2)n1 | 1020 nM | – | – |
| N#Cc1ncc(F)c(N(Cc2ccc3c(c2)OCO3)C2CCCCC2)n1 | – | – | 200 nM |
